Assay results from ChEMBL document CHEMBL1151742, “Design, synthesis, and characterization of high-affinity, systemically-active galanin analogues with potent anticonvulsant activities” (J Med Chem, 2008).
Activity calls are given as the source filed them. The rule behind the calls is not given here.

Assays:
Mus musculus [1] = test: Anticonvulsant activity in CF1 mouse assessed as inhibition of 6 Hz corneal stimulation-induced limbic seizures at 4 mg/kg, ip administered 240 mins before 6 Hz corneal stimulation; format: functional, organism-based; set-up: dose 4 mg/kg; conditions: Limbic system
How it was run: (§1)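 Each analogue given ip at 4 mg/kg to five groups of CF-1 mice (n = 4 per group), one group per time point. Seizure challenge was 6 Hz corneal stimulation (32 mA for 3 s, corneal electrodes) at 15, 30, 60, 120 or 240 min after dosing. A mouse without a limbic seizure (jaw chomping, vibrissae twitching, forelimb clonus, Straub tail) was counted as protected.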

Mus musculus [2] = test: Anticonvulsant activity in CF1 mouse assessed as inhibition of 6 Hz corneal stimulation-induced limbic seizures at 4 mg/kg, ip administered 120 mins before 6 Hz corneal stimulation; format: functional, organism-based; set-up: dose 4 mg/kg; conditions: Limbic system; how it was run: as §1
Mus musculus [3] = test: Anticonvulsant activity in CF1 mouse assessed as inhibition of 6 Hz corneal stimulation-induced limbic seizures at 4 mg/kg, ip administered 60 mins before 6 Hz corneal stimulation; format: functional, organism-based; set-up: dose 4 mg/kg; conditions: Limbic system; how it was run: as §1
Mus musculus [4] = test: Anticonvulsant activity in CF1 mouse assessed as inhibition of 6 Hz corneal stimulation-induced limbic seizures at 4 mg/kg, ip administered 15 mins before 6 Hz corneal stimulation; format: functional, organism-based; set-up: dose 4 mg/kg; conditions: Limbic system; how it was run: as §1
Mus musculus [5] = test: Anticonvulsant activity in intracerebroventricularly dosed pharmacoresistant epilepsy CF1 mouse model; format: functional
How it was run: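 Intracerebroventricular injection in mice, followed by the 6 Hz seizure model (32 mA). ED50 was determined in nmole with 95% CI.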

Mus musculus [6] = test: Anticonvulsant activity in CF1 mouse assessed as inhibition of 6 Hz corneal stimulation-induced limbic seizures at 4 mg/kg, ip administered 30 mins before 6 Hz corneal stimulation; format: functional, organism-based; set-up: dose 4 mg/kg; conditions: Limbic system; how it was run: as §1
[7] = Metabolic stability in rat serum assessed as half life at pH 7.5; format: ADME, cell-free
How it was run: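 Peptide (final 20 µM) was incubated in 25% rat serum with 0.1 M Tris-HCl pH 7.5 at 37 °C, serum pre-warmed 10 min. Aliquots taken up to 8 h were quenched with 15% TCA in 40% isopropanol, held 15 min at -20 °C and centrifuged. Intact peptide was measured by reversed-phase HPLC peak area, and half-life was calculated from the disappearance.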

[8] = Partition coefficient, log D at pH 7.4 by shake-flask method; format: physicochemical; conditions: octanol/water
How it was run: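 Shake-flask partitioning between water-saturated n-octanol and PBS pH 7.4. Peptide (0.4 mg) was reconstituted in 1 mL PBS, or in octanol if poorly water-soluble. Octanol peptide was taken as total minus aqueous, and logD = log([octanol]/[aqueous]). Four independent preparations per analogue.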

Galanin receptor type 2 [9] = target: T1, Galanin receptor type 2 (Homo sapiens, UniProt O43603); test: Displacement of europium-labeled galanin from human GalR2 expressed in CHO-K1 cells; format: cell-based
T1 sequence (O43603 whole entry): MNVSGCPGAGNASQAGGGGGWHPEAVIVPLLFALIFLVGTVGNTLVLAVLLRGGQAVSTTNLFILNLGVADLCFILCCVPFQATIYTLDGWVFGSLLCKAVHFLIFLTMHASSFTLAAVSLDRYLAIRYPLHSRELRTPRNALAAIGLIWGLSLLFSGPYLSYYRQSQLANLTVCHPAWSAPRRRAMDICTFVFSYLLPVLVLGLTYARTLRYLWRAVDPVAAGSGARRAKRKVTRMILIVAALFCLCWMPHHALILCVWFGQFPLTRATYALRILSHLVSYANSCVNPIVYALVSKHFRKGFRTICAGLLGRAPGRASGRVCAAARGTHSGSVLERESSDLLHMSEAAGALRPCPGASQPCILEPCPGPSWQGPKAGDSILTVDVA

Galanin receptor type 1 = target: T2, Galanin receptor type 1 (Homo sapiens, UniProt P47211); test: Displacement of europium-labeled galanin from human GalR1 expressed in HEK293 EBNA cells; format: cell-based
T2 sequence (P47211 whole entry): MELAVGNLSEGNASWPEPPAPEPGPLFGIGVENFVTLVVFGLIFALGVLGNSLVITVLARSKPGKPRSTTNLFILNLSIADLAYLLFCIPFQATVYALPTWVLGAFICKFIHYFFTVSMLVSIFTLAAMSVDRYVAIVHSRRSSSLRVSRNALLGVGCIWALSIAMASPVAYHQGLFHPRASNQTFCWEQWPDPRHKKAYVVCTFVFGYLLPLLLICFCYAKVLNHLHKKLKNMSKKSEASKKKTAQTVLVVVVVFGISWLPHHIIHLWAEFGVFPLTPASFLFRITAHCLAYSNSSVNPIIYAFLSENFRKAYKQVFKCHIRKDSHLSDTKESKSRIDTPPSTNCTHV

Galanin receptor type 3 = target: T3, Galanin receptor type 3 (Homo sapiens, UniProt O60755); test: Binding affinity to human GalR3
T3 sequence (O60755 whole entry): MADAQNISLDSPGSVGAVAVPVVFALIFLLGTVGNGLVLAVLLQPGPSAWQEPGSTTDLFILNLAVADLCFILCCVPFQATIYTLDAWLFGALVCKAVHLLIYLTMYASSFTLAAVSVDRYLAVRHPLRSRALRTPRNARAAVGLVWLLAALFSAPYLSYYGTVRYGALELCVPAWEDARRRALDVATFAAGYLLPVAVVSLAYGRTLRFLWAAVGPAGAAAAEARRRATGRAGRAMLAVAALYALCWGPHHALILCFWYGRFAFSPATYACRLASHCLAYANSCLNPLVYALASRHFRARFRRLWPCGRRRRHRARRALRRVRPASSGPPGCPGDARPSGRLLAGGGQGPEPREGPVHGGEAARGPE

Galanin receptor type 2 [10] = target: T1, Galanin receptor type 2; test: Binding affinity to human GalR2
[11] = Toxicity in CF1 mouse assessed as motor function by rotarod test; format: organism-based; conditions: in vivo
Mus musculus [12] = test: Anticonvulsant activity in ip dosed CF1 mouse assessed as inhibition of 6 Hz corneal stimulation-induced limbic seizures; format: functional; conditions: CF1, Limbic system

Compound | half-life [7] | logD [8] | Kd (Galanin receptor type 3) | Kd (Galanin receptor type 2 [10]) | Activity (Mus musculus [1]) | Activity (Mus musculus [2]) | Activity (Mus musculus [3]) | Activity (Mus musculus [4]) | ED50 (Mus musculus [5]) | Activity (Mus musculus [6]) | Ki (Galanin receptor type 2 [9]) | Ki (Galanin receptor type 1) | TD50 [11] | ED50 (Mus musculus [12])
CC(C)C[C@H](NC(=O)[C@H](CC(C)C)NC(=O)[C@H](Cc1ccc(O)cc1)NC(=O)CNC(=O)[C@H](C)NC(=O)[C@H](CO)NC(=O)[C@H](CC(N)=O)NC(=O)[C@H](CC(C)C)NC(=O)[C@@H](NC(=O)[C@H](Cc1c[nH]c2ccccc12)NC(=O)CN)[C@@H](C)O)C(=O)NCC(=O)N1CCC[C@H]1C(=O)N[C@@H](Cc1cnc[nH]1)C(=O)N[C@@H](C)C(=O)N[C@H](C(N)=O)C(C)C | 0.13 h | 0.66 |  |  | inactive | inactive | inactive | inactive | 1.7 nmol | inactive |  |  |  | 
CCCCCCCCCCCCCCCC(=O)NCCCC[C@H](NC(=O)[C@H](CCCCN)NC(=O)[C@H](CCCCN)NC(=O)[C@H](CC(C)C)NC(=O)[C@H](CC(C)C)NC(=O)[C@H](Cc1ccc(O)cc1)NC(=O)CNC(=O)[C@H](C)NC(=O)[C@H](CO)NC(=O)[C@H](CC(N)=O)NC(=O)[C@H](CC(C)C)NC(=O)[C@@H](NC(=O)[C@H](Cc1c[nH]c2ccccc12)NC(=O)CNC)[C@@H](C)O)C(=O)N[C@@H](CCCCN)C(N)=O | > 10 h |  |  |  | inactive |  | Active |  |  | Active | 1320 nM | 306 nM |  | 
CSCC[C@H](NC(=O)[C@H](CC(C)C)NC(=O)CNC(=O)[C@H](Cc1ccccc1)NC(=O)[C@H](Cc1ccccc1)NC(=O)[C@H](CCC(N)=O)NC(=O)[C@H](CCC(N)=O)NC(=O)[C@@H]1CCCN1C(=O)CNC(=O)[C@H](CC(C)C)NC(=O)[C@H](CC(C)C)NC(=O)[C@H](Cc1ccc(O)cc1)NC(=O)CNC(=O)[C@H](C)NC(=O)[C@H](CO)NC(=O)[C@H](CC(N)=O)NC(=O)[C@H](CC(C)C)NC(=O)[C@@H](NC(=O)[C@H](Cc1c[nH]c2ccccc12)NC(=O)CN)[C@@H](C)O)C(N)=O [GALANTIDE] |  |  | 40 nM | 1 nM |  |  |  |  |  |  |  |  |  | 
CCCCCCCCCCCCCCCC(=O)NCCCC[C@H](NC(=O)[C@H](CCCCN)NC(=O)[C@H](CCCCN)NC(=O)[C@@H]1CCCN1C(=O)CNC(=O)[C@H](CC(C)C)NC(=O)[C@H](CC(C)C)NC(=O)[C@H](Cc1ccc(O)cc1)NC(=O)CNC(=O)[C@H](C)NC(=O)[C@H](CO)NC(=O)[C@H](CC(N)=O)NC(=O)[C@H](CC(C)C)NC(=O)[C@@H](NC(=O)[C@H](Cc1c[nH]c2ccccc12)NC(=O)CNC)[C@@H](C)O)C(=O)N[C@@H](CCCCN)C(N)=O | 9.4 h | 1.26 |  |  | inactive | Active | Active |  |  | Active | 51.5 nM |  | 21 mg/kg | 0.8 mg/kg
CC(C)C[C@H](NC(=O)[C@H](CC(C)C)NC(=O)[C@H](Cc1ccc(O)cc1)NC(=O)CNC(=O)[C@H](C)NC(=O)[C@H](CO)NC(=O)[C@H](CC(N)=O)NC(=O)[C@H](CC(C)C)NC(=O)[C@@H](NC(=O)[C@H](Cc1c[nH]c2ccccc12)NC(=O)CN)[C@@H](C)O)C(=O)NCC(=O)N1CCC[C@H]1C(=O)N1CCC[C@H]1C(=O)N1CCC[C@H]1C(=O)NCC(=O)N[C@@H](Cc1ccccc1)C(=O)N[C@@H](CO)C(=O)N1CCC[C@H]1C(=O)N[C@@H](Cc1ccccc1)C(=O)N[C@@H](CCCN=C(N)N)C(N)=O |  |  | 15 nM | 2 nM |  |  |  |  |  |  |  |  |  | 
CNCC(=O)N[C@@H](Cc1c[nH]c2ccccc12)C(=O)N[C@H](C(=O)N[C@@H](CC(C)C)C(=O)N[C@@H](CC(N)=O)C(=O)N[C@@H](CO)C(=O)N[C@@H](C)C(=O)NCC(=O)N[C@@H](Cc1ccc(O)cc1)C(=O)N[C@@H](CC(C)C)C(=O)N[C@@H](CC(C)C)C(=O)NCC(=O)N1CCC[C@H]1C(=O)N[C@@H](CCCCN)C(=O)N[C@@H](CCCCN)C(=O)N[C@@H](CCCCN)C(=O)N[C@@H](CCCCN)C(N)=O)[C@@H](C)O | 4.6 h | 0.4 |  |  | inactive | inactive |  | inactive |  |  | 24 nM | 0.4 nM |  | 

More lines, main results first:

half-life [7] | logD [8] | Kd (Galanin receptor type 3) | Kd (Galanin receptor type 2 [10]) | Compound | Activity (Mus musculus [1]) | Activity (Mus musculus [2]) | Activity (Mus musculus [3]) | Activity (Mus musculus [4]) | ED50 (Mus musculus [5]) | Activity (Mus musculus [6]) | Ki (Galanin receptor type 2 [9]) | Ki (Galanin receptor type 1) | TD50 [11] | ED50 (Mus musculus [12])
> 10 h | 1.55 |  |  | CCCCCCCCCCCCCCCC(=O)NCCCC[C@H](NC(=O)[C@H](C)NC(=O)[C@H](Cc1cnc[nH]1)NC(=O)[C@@H]1CCCN1C(=O)CNC(=O)[C@H](CC(C)C)NC(=O)[C@H](CC(C)C)NC(=O)[C@H](Cc1ccc(O)cc1)NC(=O)CNC(=O)[C@H](C)NC(=O)[C@H](CO)NC(=O)[C@H](CC(N)=O)NC(=O)[C@H](CC(C)C)NC(=O)[C@@H](NC(=O)[C@H](Cc1c[nH]c2ccccc12)NC(=O)CNC)[C@@H](C)O)C(N)=O | inactive | inactive | inactive | inactive |  | inactive | 160 nM |  |  | 
 |  | 69 nM | 2.3 nM | H-GWTLNSAGYLLGPHAVGNHRSFSDKNGLT-OH |  |  |  |  |  |  |  |  |  | 
